Laboratory results: ChEMBL document CHEMBL4406880, “Design, synthesis, and bioactivity of dihydropyrimidine derivatives as kinesin spindle protein inhibitors” (Bioorg Med Chem, 2019)

How the values were obtained:
NCI-H460 [1] = test: Growth inhibition of human NCI-H460 cells assessed as growth percentage at 10 uM incubated for 48 hrs by sulforhodamine B assay relative to control; assay type: functional; settings: NCI-H460, 48 h, read-out: Activity
How it was run: (§1)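 NCI-60 one-dose screen. Cells in RPMI 1640 with 5% FBS and 2 mM L-glutamine, seeded at 5,000–40,000 cells/well according to doubling time, and preincubated overnight at 37 °C, 5% CO2. A time-zero plate was TCA-fixed at drug addition. Compound from DMSO stock, final 10 µM, 48 h; DMSO vehicle controls. Fixation with TCA, 10% final (16% for suspension cells). SRB stain, Tris solubilization, A515. Result given as % growth versus untreated cells.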

[2] = Growth inhibition of human HEK293 cells assessed as cell viability at 1.56 ug incubated for 48 hrs by MTT assay relative to control; assay type: cell-based; settings: read-out: Activity
CAKI-1 = test: Growth inhibition of human Caki1 cells assessed as growth percentage at 10 uM incubated for 48 hrs by sulforhodamine B assay relative to control; assay type: functional; settings: CAKI-1, 48 h, read-out: Activity
How it was run: (§2)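 NCI-60 one-dose screen: cells in RPMI 1640 with 5% FBS and 2 mM L-glutamine, plated at 5,000–40,000 cells/well and preincubated 24 h at 37 °C, 5% CO2. Compound is added from a DMSO stock to a final 10 µM and incubated 48 h. Cells are TCA-fixed and stained with sulforhodamine B, read at 515 nm. Output is % growth versus untreated control, with a time-zero plate.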

[3] = Growth inhibition of human HEK293 cells assessed as cell viability at 6.25 ug incubated for 48 hrs by MTT assay relative to control; assay type: cell-based; settings: read-out: Activity
A498 = test: Growth inhibition of human A498 cells assessed as growth percentage at 10 uM incubated for 48 hrs by sulforhodamine B assay relative to control; assay type: functional; settings: A498, 48 h, read-out: Activity; how it was run: as §2
[4] = Growth inhibition of human HEK293 cells assessed as cell viability at 100 ug incubated for 48 hrs by MTT assay relative to control; assay type: cell-based; settings: read-out: Activity
[5] = Inhibition of kinesin (unknown origin) assessed as reduction in ATPase activity using microtubule as substrate measured for 5 to mins; design: species or system Homo sapiens
SNB-75 = test: Growth inhibition of human SNB75 cells assessed as growth percentage at 10 uM incubated for 48 hrs by sulforhodamine B assay relative to control; assay type: functional; settings: SNB-75, 48 h, read-out: Activity
How it was run: (§3)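 NCI-60 single-dose screen. Cells were grown in RPMI 1640 with 5% FBS and 2 mM L-glutamine and plated at 5,000–40,000 cells/well. After an overnight preincubation at 37 °C in 5% CO2, compound was added at a final 10 µM from a DMSO stock, with DMSO/PBS controls. After 48 h, cells were TCA-fixed and stained with 0.4% SRB, and absorbance was read at 515 nm. Growth is given as a percentage of untreated control.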

LOX IMVI = test: Growth inhibition of human LOXIMVI cells assessed as growth percentage at 10 uM incubated for 48 hrs by sulforhodamine B assay relative to control; assay type: functional; settings: read-out: Activity; how it was run: as §1
SF-539 [6] = test: Growth inhibition of human SF539 cells assessed as growth percentage at 10 uM incubated for 48 hrs by sulforhodamine B assay relative to control; assay type: functional; settings: SF-539, 48 h, read-out: Activity; how it was run: as §3
[7] = Growth inhibition of human HEK293 cells assessed as cell viability at 0.39 ug incubated for 48 hrs by MTT assay relative to control; assay type: cell-based; settings: read-out: Activity
PC-3 = test: Growth inhibition of human PC3 cells assessed as growth percentage at 10 uM incubated for 48 hrs by sulforhodamine B assay relative to control; assay type: functional; settings: PC-3, 48 h, read-out: Activity; how it was run: as §3
HEK293 = test: Growth inhibition of human HEK293 cells assessed as cell viability incubated for 48 hrs by MTT assay; assay type: cell-based; design: unit not given here
How it was run: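 HEK 293 normal-cell growth inhibition; measured in triplicate, IC50 reported as mean ± SD.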

SR = test: Growth inhibition of human SR cells assessed as growth percentage at 10 uM incubated for 48 hrs by sulforhodamine B assay relative to control; assay type: functional; settings: read-out: Activity; how it was run: as §3
HCT-15 = test: Growth inhibition of human HCT15 cells assessed as growth percentage at 10 uM incubated for 48 hrs by sulforhodamine B assay relative to control; assay type: functional; settings: HCT-15, 48 h, read-out: Activity; how it was run: as §2
OVCAR-5 = test: Growth inhibition of human OVCAR5 cells assessed as growth percentage at 10 uM incubated for 48 hrs by sulforhodamine B assay relative to control; assay type: functional; settings: OVCAR-5, 48 h, read-out: Activity; how it was run: as §3
[8] = Growth inhibition of human HEK293 cells assessed as cell viability at 25 ug incubated for 48 hrs by MTT assay relative to control; assay type: cell-based; settings: read-out: Activity
MDA-MB-435 [9] = test: Induction of apoptosis in human MDA-MB-435 cells assessed as active caspase 3 level incubated for 2 hrs by ELISA (reference value: 1); assay type: functional
How it was run: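 Active caspase-3 was measured by human sandwich ELISA. Samples were incubated on the plate for 2 h at room temperature. This was followed by 1 h with detection antibody, 30 min with anti-rabbit IgG-HRP, and 30 min with chromogen, with all steps at room temperature. Absorbance was read at 450 nm, and levels were read from a standard curve.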

MDA-MB-435 [10] = test: Induction of apoptosis in human MDA-MB-435 cells assessed as active caspase 9 level incubated for 2 hrs by ELISA (reference value: 1); assay type: functional
How it was run: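 Caspase-9 was measured by human ELISA on cell lysates, with samples in duplicate. Samples were incubated with detection antibody for 2 h at room temperature. This was followed by 1 h with anti-rabbit IgG-HRP and 10 min with TMB substrate. After a stop solution, absorbance was read at 450 nm.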

M14 = test: Growth inhibition of human M14 cells incubated for 48 hrs by sulforhodamine B assay; assay type: functional; settings: M14, 48 h
How it was run: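 NCI-60 five-dose SRB assay in RPMI 1640 with 5% FBS, 37 °C, 5% CO2. Compound given at five tenfold dilutions, 0.01–100 µM, for 48 h. Adherent cells fixed with TCA, suspension cells with 16% final TCA. Bound SRB read at 515 nm and growth calculated against time-zero and untreated controls. GI50 taken from dose–response curves as the concentration giving a 50% decrease in net cell growth.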

SF-539 [11] = test: Growth inhibition of human SF539 cells assessed as cell viability at 0.001 uM incubated for 48 hrs by sulforhodamine B assay relative to control; assay type: functional; settings: SF-539, 48 h, read-out: Activity
NCI-H460 [12] = test: Growth inhibition of human NCI-H460 cells assessed as cell viability at 0.1 uM incubated for 48 hrs by sulforhodamine B assay; assay type: functional; settings: NCI-H460, 48 h, read-out: Activity
ACHN = test: Growth inhibition of human ACHN cells assessed as cell viability at 1 uM incubated for 48 hrs by sulforhodamine B assay; assay type: functional; settings: read-out: Activity
How it was run: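 NCI-60 five-dose mode: five tenfold dilutions (0.01, 0.1, 1, 10, 100 µM) are applied for 48 h to cells in RPMI 1640 with 5% FBS at 37 °C. Endpoint is TCA fixation with sulforhodamine B read at 515 nm. % growth comes from the 0 h and control absorbances. GI50 is the concentration giving a 50% reduction in net cell growth.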

Compound | growth at 10 µM (NCI-H460 [1]) | viability at 48 h, 1.56 ug [2] | growth at 10 µM (CAKI-1) | viability at 48 h, 6.25 ug [3] | growth at 10 µM (A498) | viability at 48 h, 100 ug [4] | IC50 [5] | growth at 10 µM (SNB-75) | growth at 10 µM (LOX IMVI) | growth at 10 µM (SF-539 [6]) | viability at 48 h, 0.39 ug [7] | growth at 10 µM (PC-3) | IC50 (HEK293) | growth at 10 µM (SR) | growth at 10 µM (HCT-15) | growth at 10 µM (OVCAR-5) | viability at 48 h, 25 ug [8] | fold change (FC) (MDA-MB-435 [9]) | fold change (FC) (MDA-MB-435 [10]) | other results
CC(=O)C1=C(C)Nc2nc3ccccc3n2C1c1ccc2c(c1)OCO2 (racemic) | 112% | 70.7% | 88.3% | 59% | 112% | 36.6% | 14.1 µM | 88.2% | 94.9% | 99.7% | 77.4% | 92.8% | 19.3 | 73.8% | 98.2% | 113% | 48.6% |  |  | 
CC(=O)N1C(=S)NC(C)=C(C(=O)OCc2ccccc2)C1c1ccc2c(c1)OCO2 (racemic) | 77.9% | 69.3% | 92.4% | 61.3% | 92% | 41.4% | 3.86 µM | 80.4% | 74.1% | 84.2% | 76.2% | 81.3% | 27.99 |  | 83.8% | 107% | 50% | 7.9 | 18.79 | 
CC1=C(C(=O)OCc2ccccc2)C(c2ccc3c(c2)OCO3)n2c(nc3ccccc32)N1 (racemic) | 6.62 to 8% | 67.2% | 24 to 34.3% | 58.7% |  | 36% | 4.36 µM |  | 34.6 to 38% | 9.94 to 21% | 77.6% | 35 to 41.1% | 16.75 | 9.81 to 43% | 23 to 30.4% | 53 to 64.4% | 47.2% | 6.83 | 12.43 | GI50 (M14; read-out: GI50): 0.46 µM; LC50 (50% net cell kill) (M14; read-out: LC50): > 100 µM; TGI (M14; read-out: TGI): > 100 µM; GI50 (M14; read-out: pGI50 (converted)): 0.468 µM; LC50 (50% net cell kill) (M14; read-out: pLC50 (converted)): > 100 µM; TGI (M14; read-out: pTGI): > 100 µM; viability at 0.001 µM (SF-539 [11]): 91%; viability at 0.1 µM (NCI-H460 [12]): 100%; viability at 1 µM (ACHN): 39%
